PMC8278208 (Toxicology Reports, 2021)

Columns and labels:
[1] = system: doxorubicin-resistant K562/Dox (P-glycoprotein-overexpression) leukemia cells; assay: Cell viability, resazurin assay, K562/Dox; type: cell-based, human; conditions: K562/Dox, 48, 72, and 96 h
In short: (§1)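 Cells seeded at 5×10^4 cells mL⁻¹ and exposed to a range of test compound concentrations for 48, 72 and 96 h. Resazurin solution (0.1 mg mL⁻¹) was then added, followed by a further 4 h incubation. Fluorescence was read at ex 570/em 590 nm. % viability = (F treated/F untreated control) × 100. Three independent experiments, mean ± S.E.; Student's t-test versus untreated control, p<0.05.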

[2] = Cell viability, resazurin assay, K562/Dox; type: cell-based, human; conditions: human
In short: as §1

[3] = target: human serum albumin (HSA) (Homo sapiens, UniProt P02768); assay: Fluorescence quenching of HSA by 4-HBA or VA; type: binding; conditions: for fluorescence quenching mechanism: from temperature dependence of Ksv and Kq; for quenching rate constant Kq ± SE: τ0 5 ns; for enthalpy change ΔH / entropy change ΔS: from Kb at 298 and 310 K
In short: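 HSA (1 μM) in PBS was titrated with test compound to final 0–10,000 μM. Intrinsic fluorescence was recorded at ex 280 nm, em 290–500 nm, slits 5 nm, 1.0 cm cell, at 298 and 310 K and pH 6, 7.4 and 8. Intensity at 342 nm was fitted by Stern–Volmer (τ0 5 ns) for KSV/Kq and by double-log plot for Kb and n. ΔH, ΔS and ΔG were derived from these fits.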

K562 cancer cells = assay: Cell morphological observation by light microscope, K562; type: cell-based, human; conditions: high concentrations (10 mM shown at 72 h), also at 48 and 96 h
[4] = Cell viability, resazurin assay, K562; type: cell-based, human; conditions: human, K562 cells (doxorubicin-sensitive leukemia)
In short: as §1

[5] = system: doxorubicin-sensitive K562 leukemia cells; assay: Cell viability, resazurin assay, K562; type: cell-based, human; conditions: for cell viability percentage vs control group: K562, 48, 72, and 96 h
In short: as §1

[6] = 0.01, 0.05, 0.1, 0.5, 1, and 5 mM
[7] = 298 and 310 K, pHs 7.4, 6.0 and 8.0

Sequence of human serum albumin (HSA) (P02768 25-609): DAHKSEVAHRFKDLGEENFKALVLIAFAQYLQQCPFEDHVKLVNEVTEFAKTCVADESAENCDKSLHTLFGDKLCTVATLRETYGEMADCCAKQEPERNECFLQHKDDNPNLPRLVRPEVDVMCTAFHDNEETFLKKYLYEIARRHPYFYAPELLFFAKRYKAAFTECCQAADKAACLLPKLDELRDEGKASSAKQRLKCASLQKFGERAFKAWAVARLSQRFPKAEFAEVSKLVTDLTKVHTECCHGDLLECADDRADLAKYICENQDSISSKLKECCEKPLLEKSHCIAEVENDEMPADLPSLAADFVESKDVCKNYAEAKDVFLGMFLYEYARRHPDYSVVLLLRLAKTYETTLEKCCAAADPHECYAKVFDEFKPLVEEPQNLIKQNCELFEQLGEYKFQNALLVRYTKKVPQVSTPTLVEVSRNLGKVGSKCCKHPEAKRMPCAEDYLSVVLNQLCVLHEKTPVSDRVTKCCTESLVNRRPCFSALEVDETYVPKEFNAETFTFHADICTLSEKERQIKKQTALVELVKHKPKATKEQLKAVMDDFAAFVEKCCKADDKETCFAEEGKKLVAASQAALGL

Structure (SMILES): O=C(O)c1ccc(O)cc1 [4-HBA, 4-Hydroxybenzoic acid]
- cell viability percentage vs control group [1, 6]: did not significantly change
- viability at 48 h, 10 mM [2]: 75.4 ± 8.61%
- viability at 72 h, 10 mM [2]: 70.4 ± 5.21%
- viability at 96 h, 10 mM [2]: 66.3 ± 7.67%
- concentrations at which fluorescence intensity of HSA decreased [3, 7]: 5–10,000 μM
- concentrations at which fluorescence intensity of HSA decreased ([3]; PBS pH 7.4, 298 K, 1 μM HSA): 5–10,000 μM
- fluorescence quenching mechanism [3]: static quenching mechanism
- Gibbs binding free energy change ΔG ([3]; pH 6.0, 298 K): -4.178 kcal/mol
- Stern-Volmer quenching constant KSV ± SE ([3]; pH 6.0, 298 K): 4.4982 ± 2.10 × 10^3 L mole^−1
- number of binding site n ± SE ([3]; pH 6.0, 298 K): 0.8623 ± 0.05
- quenching rate constant Kq ± SE ([3]; pH 6.0, 298 K): 0.8996 ± 0.42 × 10^12 L. mole^−1 s^−1
- Gibbs binding free energy change ΔG ([3]; pH 6.0, 310 K): -3.769 kcal/mol
- Stern-Volmer quenching constant KSV ± SE ([3]; pH 6.0, 310 K): 4.2857 ± 0.93 × 10^3 L mole^−1
- number of binding site n ± SE ([3]; pH 6.0, 310 K): 0.9016 ± 0.06
- quenching rate constant Kq ± SE ([3]; pH 6.0, 310 K): 0.8572 ± 0.19 × 10^12 L. mole^−1 s^−1
- enthalpy change ΔH ([3]; pH 6.0): -14.3 kcal/mol
- entropy change ΔS ([3]; pH 6.0): −142.12 J. mol^−1 K^−1
- Gibbs binding free energy change ΔG ([3]; pH 7.4, 298 K): -2.753 kcal/mol
- Stern-Volmer quenching constant KSV ± SE ([3]; pH 7.4, 298 K): 3.0657 ± 1.18 × 10^3 L mole^−1
- number of binding site n ± SE ([3]; pH 7.4, 298 K): 0.6130 ± 0.05
- quenching rate constant Kq ± SE ([3]; pH 7.4, 298 K): 0.6131 ± 0.24 × 10^12 L. mole^−1 s^−1
- Gibbs binding free energy change ΔG ([3]; pH 7.4, 310 K): -2.36 kcal/mol
- Stern-Volmer quenching constant KSV ± SE ([3]; pH 7.4, 310 K): 2.7164 ± 0.27 × 10^3 L mole^−1
- number of binding site n ± SE ([3]; pH 7.4, 310 K): 0.7235 ± 0.05
- quenching rate constant Kq ± SE ([3]; pH 7.4, 310 K): 0.5433 ± 0.05 × 10^12 L. mole^−1 s^−1
- enthalpy change ΔH ([3]; pH 7.4): -12.42 kcal/mol
- entropy change ΔS ([3]; pH 7.4): −135.72 J. mol^−1 K^−1
- Gibbs binding free energy change ΔG ([3]; pH 8.0, 298 K): -3.623 kcal/mol
- Stern-Volmer quenching constant KSV ± SE ([3]; pH 8.0, 298 K): 1.8046 ± 0.51 × 10^3 L mole^−1
- number of binding site n ± SE ([3]; pH 8.0, 298 K): 0.8005 ± 0.11
- quenching rate constant Kq ± SE ([3]; pH 8.0, 298 K): 0.3609 ± 0.10 × 10^12 L. mole^−1 s^−1
- Gibbs binding free energy change ΔG ([3]; pH 8.0, 310 K): -3.382 kcal/mol
- Stern-Volmer quenching constant KSV ± SE ([3]; pH 8.0, 310 K): 1.4572 ± 0.25 × 10^3 L mole^−1
- number of binding site n ± SE ([3]; pH 8.0, 310 K): 1.0784 ± 0.29
- quenching rate constant Kq ± SE ([3]; pH 8.0, 310 K): 0.2914 ± 0.05 × 10^12 L. mole^−1 s^−1
- enthalpy change ΔH ([3]; pH 8.0): -9.661 kcal/mol
- entropy change ΔS ([3]; pH 8.0): −84.76 J. mol^−1 K^−1
- morphological changes in treated cells (K562 cancer cells): rough cells, shrinking cells, irregular shape cells, and membrane blebbing
- viability at 72 h, 10 mM [4]: 90.3 ± 0.96%
- viability at 96 h, 10 mM [4]: 87.6 ± 1.01%
- cell viability percentage ([5]; K562, 10 mM, 48 h): did not significantly change
- cell viability percentage vs control group [5, 6]: did not significantly change

Structure (SMILES): COc1cc(C(=O)O)ccc1O [VA, 4-hydroxy-3-methoxybenzoic acid]
- cell viability percentage vs control group ([1]; 0.01, 0.05, 0.1, 0.5, and 1 mM): did not significantly change
- viability at 48 h, 5 mM [2]: 75.3 ± 6.23%
- viability at 48 h, 10 mM [2]: 53.5 ± 10.7%
- viability at 72 h, 5 mM [2]: 70.7 ± 11.1%
- viability at 72 h, 10 mM [2]: 41 ± 5.78%
- viability at 96 h, 5 mM [2]: 65.5 ± 2.36%
- viability at 96 h, 10 mM [2]: 35.9 ± 3.61%
- concentrations at which fluorescence intensity of HSA decreased [3, 7]: 2,000 to 10,000 μM
- concentrations at which fluorescence intensity of HSA decreased ([3]; PBS pH 7.4, 298 K, 1 μM HSA): 2,000 to 10,000 μM
- fluorescence quenching mechanism [3]: dynamic quenching mechanism
- Gibbs binding free energy change ΔG ([3]; pH 6.0, 298 K): -3.411 kcal/mol
- Stern-Volmer quenching constant KSV ± SE ([3]; pH 6.0, 298 K): 1.2621 ± 0.19 × 10^3 L mole^−1
- number of binding site n ± SE ([3]; pH 6.0, 298 K): 0.7071 ± 0.08
- quenching rate constant Kq ± SE ([3]; pH 6.0, 298 K): 0.2524 ± 0.04 × 10^12 L. mole^−1 s^−1
- Gibbs binding free energy change ΔG ([3]; pH 6.0, 310 K): -3.109 kcal/mol
- Stern-Volmer quenching constant KSV ± SE ([3]; pH 6.0, 310 K): 1.4092 ± 0.09 × 10^3 L mole^−1
- number of binding site n ± SE ([3]; pH 6.0, 310 K): 0.6174 ± 0.08
- quenching rate constant Kq ± SE ([3]; pH 6.0, 310 K): 0.2818 ± 0.02 × 10^12 L. mole^−1 s^−1
- enthalpy change ΔH ([3]; pH 6.0): -10.9 kcal/mol
- entropy change ΔS ([3]; pH 6.0): −105.08 J. mol^−1 K^−1
- Gibbs binding free energy change ΔG ([3]; pH 7.4, 298 K): -2.737 kcal/mol
- Stern-Volmer quenching constant KSV ± SE ([3]; pH 7.4, 298 K): 0.7564 ± 0.03 × 10^3 L mole^−1
- number of binding site n ± SE ([3]; pH 7.4, 298 K): 0.5786 ± 0.03
- quenching rate constant Kq ± SE ([3]; pH 7.4, 298 K): 0.1513 ± 0.01 × 10^12 L. mole^−1 s^−1
- Gibbs binding free energy change ΔG ([3]; pH 7.4, 310 K): -2.35 kcal/mol
- Stern-Volmer quenching constant KSV ± SE ([3]; pH 7.4, 310 K): 0.8312 ± 0.09 × 10^3 L mole^−1
- number of binding site n ± SE ([3]; pH 7.4, 310 K): 0.3816 ± 0.09
- quenching rate constant Kq ± SE ([3]; pH 7.4, 310 K): 0.1662 ± 0.02 × 10^12 L. mole^−1 s^−1
- enthalpy change ΔH ([3]; pH 7.4): -12.45 kcal/mol
- entropy change ΔS ([3]; pH 7.4): −136.42 J. mol^−1 K^−1
- Gibbs binding free energy change ΔG ([3]; pH 8.0, 298 K): -3.069 kcal/mol
- Stern-Volmer quenching constant KSV ± SE ([3]; pH 8.0, 298 K): 0.7592 ± 0.06 × 10^3 L mole^−1
- number of binding site n ± SE ([3]; pH 8.0, 298 K): 0.6340 ± 0.04
- quenching rate constant Kq ± SE ([3]; pH 8.0, 298 K): 0.1518 ± 0.01 × 10^12 L. mole^−1 s^−1
- Gibbs binding free energy change ΔG ([3]; pH 8.0, 310 K): -2.99 kcal/mol
- Stern-Volmer quenching constant KSV ± SE ([3]; pH 8.0, 310 K): 1.0384 ± 0.07 × 10^3 L mole^−1
- number of binding site n ± SE ([3]; pH 8.0, 310 K): 0.5257 ± 0.08
- quenching rate constant Kq ± SE ([3]; pH 8.0, 310 K): 0.2077 ± 0.01 × 10^12 L. mole^−1 s^−1
- enthalpy change ΔH ([3]; pH 8.0): -5.062 kcal/mol
- entropy change ΔS ([3]; pH 8.0): −27.97 J. mol^−1 K^−1
- morphological changes in treated cells (K562 cancer cells): rough cells, shrinking cells, irregular shape cells, and membrane blebbing
- viability at 48 h, 5 mM [4]: 79.8 ± 3.98%
- viability at 48 h, 10 mM [4]: 70.6 ± 2.93%
- viability at 72 h, 5 mM [4]: 81.3 ± 6.51%
- viability at 72 h, 10 mM [4]: 58 ± 5.46%
- viability at 96 h, 5 mM [4]: 82.9 ± 5.89%
- viability at 96 h, 10 mM [4]: 56.7 ± 18.2%
- cell viability percentage vs control group ([5]; 0.01, 0.05, 0.1, 0.5, and 1 mM): did not significantly change
